From PubChem
KCNK9 block – blocks the human KCNK9 two-pore domain potassium channel; B-score at 10 µM; HEK293 KCNK9, FluxOR thallium flux fluorescence; hits give low values; Q9NPC2; AID 488922; 310,000 compounds, 1.2% hits;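 active = ratio B-score over 3 SD below the library mean, with starting fluorescence within 5 SD of its mean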;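 also: negative B-score means less thallium flux so channel inhibition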
hERG rescue – shields human hERG channel from block by proarrhythmic agents | 310,000 compounds, 0.51% hits | CHO-hERG, FluxOR thallium flux, dofetilide IC70 present | activation (rescue from dofetilide block), less the hit threshold, % at 10 µM | Q12809;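 active = activation above the mean of controls blocked by dofetilide plus 5 SD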;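 also: thallium influx through hERG after potassium depolarization seen as dye fluorescence rise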
Target sequence (Q12809 whole entry, looked up): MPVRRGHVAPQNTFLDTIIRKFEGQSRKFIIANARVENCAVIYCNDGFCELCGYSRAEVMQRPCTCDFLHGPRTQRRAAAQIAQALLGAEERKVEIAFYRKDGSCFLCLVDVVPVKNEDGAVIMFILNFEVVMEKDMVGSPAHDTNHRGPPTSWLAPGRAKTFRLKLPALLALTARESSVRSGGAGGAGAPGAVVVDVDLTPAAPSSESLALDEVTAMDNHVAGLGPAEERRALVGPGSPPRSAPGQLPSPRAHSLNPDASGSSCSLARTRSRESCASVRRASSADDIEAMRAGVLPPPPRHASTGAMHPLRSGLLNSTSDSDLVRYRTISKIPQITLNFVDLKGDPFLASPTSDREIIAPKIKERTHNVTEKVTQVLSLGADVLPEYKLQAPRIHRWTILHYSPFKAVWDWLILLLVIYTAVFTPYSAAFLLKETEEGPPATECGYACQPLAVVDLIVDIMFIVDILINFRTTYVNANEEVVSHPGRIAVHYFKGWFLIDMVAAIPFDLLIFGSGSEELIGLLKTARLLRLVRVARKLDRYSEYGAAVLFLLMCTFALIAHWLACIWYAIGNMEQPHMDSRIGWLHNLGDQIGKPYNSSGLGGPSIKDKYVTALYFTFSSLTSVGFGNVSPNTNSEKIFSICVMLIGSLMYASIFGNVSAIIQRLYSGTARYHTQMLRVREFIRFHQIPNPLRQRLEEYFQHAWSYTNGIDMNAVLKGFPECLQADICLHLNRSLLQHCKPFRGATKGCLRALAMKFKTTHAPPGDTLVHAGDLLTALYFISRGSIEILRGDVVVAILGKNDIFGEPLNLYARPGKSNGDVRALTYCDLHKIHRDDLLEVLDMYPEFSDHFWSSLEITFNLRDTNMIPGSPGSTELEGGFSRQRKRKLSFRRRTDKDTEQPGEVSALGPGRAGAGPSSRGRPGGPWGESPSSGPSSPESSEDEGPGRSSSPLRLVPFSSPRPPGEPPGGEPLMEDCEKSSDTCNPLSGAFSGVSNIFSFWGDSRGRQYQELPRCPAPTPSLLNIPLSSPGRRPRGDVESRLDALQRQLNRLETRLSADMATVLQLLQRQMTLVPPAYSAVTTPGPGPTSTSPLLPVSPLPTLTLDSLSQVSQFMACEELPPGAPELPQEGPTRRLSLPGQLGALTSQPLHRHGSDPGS
KCNK3 inh – human KCNK3 channel inhibition, primary screen; 340,000 compounds, 0.84% hits; CHO-KCNK3 thallium flux, FluxOR fluorescence; hits give low values; O14649; B-score at 10 µM;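 active = B-score under library mean minus 4 SD, starting fluorescence ratio at most library mean plus 5 SD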;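 also: more negative B-score means stronger inhibition of thallium flux through KCNK3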
Kir21 block – inhibitors of mouse Kir2.1 inward-rectifier potassium channel; P35561; HEK293-Kir2.1, FluxOR thallium flux fluorescence; hits give low values; B-score at 10 µM; 310,000 compounds, 0.85% hits; AID 1672;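 active = fluorescence ratio B-score at or below minus 3 SD of library scores, with starting-brightness B-score within 2 SD, cut at about -4.2 in these data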;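 also: channel flux triggered by added potassium and thallium sulfate stimulus; B-score of peak minus minimum fluorescence over baseline after thallium stimulus; more negative B-score means stronger Kir2.1 block with less thallium influx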
KCNQ1 inh – blocks the human KCNQ1 potassium channel; P51787; CHO-K1 KCNQ1, FluxOR thallium flux fluorescence; hits give high values; B-score at 10 µM; 310,000 compounds, 1.3% hits;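 active = compounds whose thallium flux B-score, printed positive for inhibition, exceeds three library SD while starting fluorescence stays within three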;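 also: channel opened by potassium depolarization with thallium stimulus after 20 min compound exposure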
KCNQ1 act – human KCNQ1 channel potentiation or activation | P51787 | CHO-K1 KCNQ1, thallium flux FluxOR fluorescence; hits give high values | B-score at 10 µM | 310,000 compounds, 0.35% hits;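 active = fluorescence ratio B-score, a plate-corrected score, at least three library SD, with initial intensity B-score within 5 SD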
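Test system: CHO-K1 cells stably expressing KCNQ1 / Medium: assay buffer / Also added: depolarizing K+/Tl+ stimulus, K2SO4 and Tl2SO4 each 12.5 mM in 5x stock / Incubation: 90 min dye loading and 20 min compound exposure, both at room temperature / Signal: thallium influx via FluxOR fluorescence, kinetic imaging / Evaluation: B score of baseline-normalized fluorescence ratio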
KCNK9 inh conf – confirmation of human KCNK9 potassium channel inhibitors; shares compounds with KCNK9 block; HEK293 KCNK9 cells, FluxOR thallium flux fluorescence; inhibition, % at 10 µM; 4,900 compounds, 43% hits; AID 492992;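 active = thallium signal inhibited by more than 5 SD of the compound-free buffer control wells, on both duplicate plates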;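 also: 0% = assay buffer control wells without compound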
Kir21 sel – tests whether KCNK9 modulators also affect mouse Kir2.1 | shares compounds with KCNK9 block | Kir2.1 cells, FluxOR thallium flux fluorescence | inhibition, % at 10 µM | 4,900 compounds, 4% hits | AID 492993;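 active = thallium signal drop more than 5 SD beyond the mean of the no-compound control wells, seen in both duplicate plates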;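 also: signal is fluorescence rise after thallium addition divided by baseline fluorescence; plate controls were assay buffer only for no effect and full block by chlorpromazine control for full effect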
KCNK9 uninduced – non-induced cell nonspecific activity of KCNK9 modulators; AID 492997; non-induced KCNK9-HEK293, FluxOR thallium flux; inhibition, % at 10 µM; 4,900 compounds, 40% hits; shares compounds with KCNK9 block;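 active = thallium signal drop beyond 5 SD of the untreated control mean, on both duplicate plates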;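 also: plate controls were buffer only IC0 wells for no effect and SID17386958 at its maximal inhibitory level for full effect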
KCNK3 confirm – human KCNK3 channel inhibition, confirmation assay. shares compounds with KCNK3 inh. CHO-KCNK3 thallium flux, FluxOR fluorescence; 0% buffer, 100% carvedilol maximal block. ratio percent of control, % at 10 µM. 2,400 compounds, 99% hits;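 active = ratio percent of control, averaged over triplicates, above buffer control mean plus 5 SD, cut at about 64% in these data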;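 also: ratio is the fluorescence rise from min to max over baseline after thallium stimulus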
KCNK3 uninduced – activity in cells without induced KCNK3 expression; shares compounds with KCNK3 inh; non-induced KCNK3 parental cells, FluxOR thallium flux; hits give low values; thallium flux ratio (lower = more inhibition) at 10 µM; 2,400 compounds, 40% hits; AID 651747;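 active = thallium flux ratio, averaged over three wells, more than 5 SD below the buffer control mean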;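 also: host cells are CHO cells without KCNK3 induction; ratio is peak minus trough fluorescence over baseline then normalized to buffer controls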
An asterisk follows results filed as active. Compounds with a hit are over-represented: about 3.7% of the library has one in this group of screens.

What do the screens show for `C/C(=N\Nc1cc(C)nc(-c2ccccc2)n1)c1cccc([N+](=O)[O-])c1`?
KCNK9 block: -11*; hERG rescue: -5; KCNK3 inh: -9.7*; Kir21 block: -0.05; KCNQ1 inh: inactive; KCNQ1 act: inactive; KCNK9 inh conf: 50%*; Kir21 sel: inactive; KCNK9 uninduced: 32%*; KCNK3 confirm: 103*; KCNK3 uninduced: inactive

How did CCn1cc(C2=NC(C)(C)CO2)c2ccccc21 do in these assays?
KCNK9 block: inactive; hERG rescue: -8; KCNK3 inh: inactive; Kir21 block: 0.27; KCNQ1 inh: inactive; KCNQ1 act: inactive; KCNK9 inh conf: inactive; Kir21 sel: inactive; KCNK9 uninduced: inactive

Results for Cc1nn(-c2ccccc2)c(Cl)c1/C=N/NC(=O)c1ccccc1F ?
KCNK9 block: -14*; hERG rescue: -26; KCNK3 inh: -11*; Kir21 block: 0.6; KCNQ1 inh: inactive; KCNQ1 act: inactive; KCNK9 inh conf: 57%*; Kir21 sel: inactive; KCNK9 uninduced: 24%*; KCNK3 confirm: 101*; KCNK3 uninduced: inactive

How did COc1ccc(/C(C#N)=C/c2c(-c3ccc(Cl)cc3)nc3c(C)cccn23)cc1 do in these assays?
KCNK9 block: -11*; hERG rescue: -11; KCNK3 inh: -10*; Kir21 block: 0.04; KCNQ1 inh: inactive; KCNQ1 act: inactive; KCNK9 inh conf: 42%*; Kir21 sel: inactive; KCNK9 uninduced: 29%*; KCNK3 confirm: 101*; KCNK3 uninduced: 0.15*

How did CCOC(=O)c1ccc(NC(=O)COc2ccccc2CNCCc2ccccc2)cc1 do in these assays?
KCNK9 block: -8.1*; hERG rescue: -25; KCNK3 inh: -12*; Kir21 block: -3.7; KCNQ1 inh: 11*; KCNQ1 act: inactive; KCNK9 inh conf: 30%*; Kir21 sel: inactive; KCNK9 uninduced: inactive; KCNK3 confirm: 104*; KCNK3 uninduced: inactive

Results for O=C(COc1cccc(C(F)(F)F)c1)NCC(c1cccs1)N1CCOCC1 (stereo not drawn) ?
KCNK3 inh: inactive

Results for CC1CN(C(=O)COC(=O)[C@@H](NC(=O)c2ccccc2Cl)C(C)C)CC(C)O1 (stereo partly drawn) ?
KCNK3 inh: inactive

Results for Cc1ccc([N+](=O)[O-])cc1-c1[nH]c(-c2ccc(O)c(O)c2)nc1-c1ccccc1 ?
KCNK9 block: -9*; hERG rescue: -29; KCNK3 inh: -9.8*; Kir21 block: -1.3; KCNQ1 inh: inactive; KCNQ1 act: inactive; KCNK9 inh conf: 40%*; Kir21 sel: inactive; KCNK9 uninduced: inactive; KCNK3 confirm: 111*; KCNK3 uninduced: inactive

How did O=C1c2ccccc2C(Nc2ccc3c(c2)OCCO3)N1c1ccccn1 (stereo not drawn) do in these assays?
KCNK9 block: -15*; hERG rescue: -10; KCNK3 inh: -9.6*; Kir21 block: 2.5; KCNQ1 inh: inactive; KCNQ1 act: inactive; KCNK9 inh conf: 52%*; Kir21 sel: inactive; KCNK9 uninduced: 47%*; KCNK3 confirm: 103*; KCNK3 uninduced: inactive

Results for CC(C#N)(NC(=O)CN1CCN(S(=O)(=O)c2ccc(Br)cc2Cl)CC1)C1CC1 (stereo not drawn) ?
KCNK3 inh: inactive

What do the screens show for `COc1ccc(-n2cc(CNCCCn3ccnc3)c(-c3cccc(F)c3)n2)cc1`?
KCNK9 block: inactive; hERG rescue: -9; KCNK3 inh: inactive; Kir21 block: -2.7; KCNQ1 inh: inactive; KCNQ1 act: inactive

How did Cc1ccc(C)c(N2CCN(C(=O)CCS(=O)(=O)c3ccc4c(c3)oc(=O)n4C)CC2)c1 do in these assays?
KCNK9 block: inactive; hERG rescue: -9; KCNK3 inh: inactive; Kir21 block: 0.85; KCNQ1 inh: inactive; KCNQ1 act: inactive; KCNK9 inh conf: inactive; Kir21 sel: inactive; KCNK9 uninduced: inactive

Results for CSc1nc2ccc(NS(=O)(=O)c3ccc(Br)s3)cc2s1 ?
KCNK9 block: -8.3*; hERG rescue: -19; KCNK3 inh: -11*; Kir21 block: -2.8; KCNQ1 inh: 6*; KCNQ1 act: inactive; KCNK9 inh conf: 35%*; Kir21 sel: inactive; KCNK9 uninduced: inactive; KCNK3 confirm: 127*; KCNK3 uninduced: 0.13*

What do the screens show for `CC(C)(C)n1nnnc1C(c1cccs1)N(Cc1ccccc1)Cc1cccnc1` (stereo not drawn)?
KCNK9 block: -13*; hERG rescue: -11; KCNK3 inh: inactive; Kir21 block: -0.17; KCNQ1 inh: inactive; KCNQ1 act: inactive; KCNK9 inh conf: 66%*; Kir21 sel: inactive; KCNK9 uninduced: 54%*; KCNK3 confirm: 118*; KCNK3 uninduced: inactive

How did CCOc1ccc(CCNC(=O)COC(=O)c2cccc(S(=O)(=O)N3CCCC3)c2)cc1OCC do in these assays?
KCNK9 block: -9.4*; hERG rescue: -9; KCNK3 inh: -9.2*; Kir21 block: -1.3; KCNQ1 inh: inactive; KCNQ1 act: inactive; KCNK9 inh conf: 38%*; Kir21 sel: inactive; KCNK9 uninduced: 36%*; KCNK3 confirm: 65*; KCNK3 uninduced: inactive

Results for CC(C)(C)CC(=O)Nc1ccccc1N1CCN(c2ccc(F)cc2)CC1 ?
KCNK9 block: -12*; hERG rescue: -6; KCNK3 inh: -9*; Kir21 block: 0.03; KCNQ1 inh: inactive; KCNQ1 act: inactive; KCNK9 inh conf: 73%*; Kir21 sel: inactive; KCNK9 uninduced: 37%*; KCNK3 confirm: 120*; KCNK3 uninduced: 0.14*

Results for CN(CC1CCCN(CCc2cccc(C(F)(F)F)c2)C1)C(=O)c1cc2ccccc2o1 (stereo not drawn) ?
KCNK9 block: inactive; hERG rescue: -21; KCNK3 inh: inactive; Kir21 block: -3.3; KCNQ1 inh: inactive; KCNQ1 act: inactive; KCNK9 inh conf: inactive; Kir21 sel: inactive; KCNK9 uninduced: inactive
